Bioassay records deposited in PubChem by Broad Institute.
SIRT5 inh: SIRT5 desuccinylase inhibitors, primary screen, biochemical, fluorescence imaging, single point, set 5 | NAD-dependent protein deacylase sirtuin-5, mitochondrial (Homo sapiens), Q9NXA8 | Purified SirT5, succinyl-peptide AMC, trypsin-coupled fluorescence | inhibition, % at 15 µM | actives 1.1% (n = 330,000); in the data active means inhibition above about 15%
miR-122 sensor: miR-122 Renilla sensor signal increase in Huh7, primary screen, miR-122 inhibitor project, cell-based, single point, plate reader; activation (reporter increase), % at 12.5 µM; actives 0.3% (n = 340,000); Huh7 miR-122 Renilla luciferase sensor, 48 h; neutral wells = 0, positive control = 100;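 active means mean replicate activation score at least 90 and every replicate individually at or above 90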;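 further: higher luciferase means less miR-122 activity so hits act as miR-122 inhibitors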
S100A4 inh HTS: inhibitors of S100A4-myosin IIA peptide binding, primary screen, biochemical, fluorescence polarization, TAMRA-MyoIIA peptide; inhibition, % at 10.7 µM; Protein S100-A4 (Homo sapiens), P26447; actives 0.14% (n = 360,000); AID 652163, 2013;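 active means mean inhibition of at least 70% across replicates, with every replicate also reaching that level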
Target sequence (P26447 whole entry, looked up): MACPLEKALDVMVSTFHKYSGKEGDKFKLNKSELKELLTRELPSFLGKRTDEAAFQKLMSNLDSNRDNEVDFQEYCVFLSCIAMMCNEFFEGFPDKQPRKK
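Test system – S100A4 monomer (human) · Compound – single-point compound testing · Schedule – 5 min incubation before reading · Probe or stimulus – TAMRA-labelled myosin IIA heavy-chain peptide probe, 5 nM · Benchmarks – neutral control DMSO, positive control TFP · Medium – Calcium-containing HEPES buffer, pH 7.2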
E-sel inducer: E-selectin induction in HUVECs, primary screen, imaging, HUVEC, immunofluorescence imaging, single point. normalized: neutral wells 0, TNF-alpha wells 100. AID 686992, 2013. actives 0.37% (n = 260,000). P16581. activation, % at 7.58 µM;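 active means mean E-selectin-positive cell signal at least 10% of the positive control, reached in at least 60% of replicates, without over 20% cell loss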
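Test system – human umbilical vein endothelial cells (HUVEC), E-selectin induction · Input – 3,000 HUVEC seeded per well · Buffer or medium – EGM-2, gelatin · Compound dosing – single-point compound dose · Detection – immunofluorescence imaging · Measure – percent E-selectin-positive cells · Controls – TNF-alpha high, DMSO low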
FGF22 binding-1: binders of human FGF22 protein, primary screen, FGF22 synaptogenesis inhibitor project, biophysical, thermal shift, single point; Fibroblast growth factor 22 (Homo sapiens), Q9HCT0; recombinant FGF22 thermal shift, SYPRO orange fluorescence; percent of sucrose octasulfate shift, DMSO zero; activity (Tm shift, normalised), % at 9.99 µM; actives 1.5% (n = 340,000);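 active means mean Tm shift, scaled 0 neutral to 100 positive control, at about 1.3% or above, every replicate too, limit read from the data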
Target sequence (Q9HCT0 whole entry, looked up): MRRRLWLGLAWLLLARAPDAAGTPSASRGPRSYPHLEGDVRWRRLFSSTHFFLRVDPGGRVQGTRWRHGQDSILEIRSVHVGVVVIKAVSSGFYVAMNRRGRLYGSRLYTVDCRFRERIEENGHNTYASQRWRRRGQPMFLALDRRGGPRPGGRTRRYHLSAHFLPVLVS
FGF22 binding-2: binders of human FGF22 protein, dose response, FGF22 synaptogenesis inhibitor project, biophysical, thermal shift, cherry-pick retest; recombinant FGF22 thermal shift, SYPRO orange fluorescence; actives 2% (n = 1,000); thermal shift activity, °C (ΔTm) at 38 µM; shares compounds with FGF22 binding-1;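 active means fitted rise in melting shift crosses a set limit at or below the top valid dose tested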
FGF22 TSA: binders of human FGF22 protein, dose response, FGF22 synaptogenesis inhibitor project, biophysical, thermal shift, dry powder | Tm shift (activity), % at 38 µM | shares compounds with FGF22 binding-1 | AID 743017, 2013 | Thermal shift assay, SYPRO orange, melting temperature shift | 50 tested, under 10 active;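 active means compounds whose fitted dose curve of melting temperature shift rises past a set threshold within the tested doses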
TSA no protein: compound-only thermal shift signal without protein, dose response, artefact control for FGF22 binder project, biochemical, cherry-picked samples, RT-PCR instrument; shares compounds with FGF22 binding-1; compound-only SYPRO orange thermal shift counter-screen, no protein; AC50, µM (top dose mostly 38 µM); actives 2% (n = 1,000);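 active means rising signal whose fitted curve reaches the 0.54 level within the top valid dose, showing a melting point, actives reach about 13 µM in these data; inactive means the rest, including activity in the opposite direction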; further: value is where the raw curve crosses a fixed level and not half-maximal
* marks the source's active call; other numbers are inactive results; i = inactive; . = no result shown; [ ] = another dose, or the depositor's remark. A selection: hits, their analogues and other compounds. The true share with any hit is near 2.5%.

SMILES | SIRT5 inh | miR-122 sensor | S100A4 inh HTS | E-sel inducer | FGF22 binding-1 | FGF22 binding-2 | TSA no protein | others
CCOc1ccc(C2OC(=O)Cc3cc(OC)c(OC)cc32)cc1 (centres undefined) | 0 | . | -6 | . | 14* | 0.097 | i
C[C@@H]1CCCCO[C@H](CN(C)S(=O)(=O)c2ccccc2)[C@H](C)CN([C@H](C)CO)C(=O)c2cc(NC(=O)Nc3ccccc3)ccc2O1 | -1 | -4[16.7 µM] | 18 | . | 0 | . | .
CCCN1C[C@H](C)[C@@H](OC)CN(C)C(=O)c2cc(NC(=O)c3ccccc3)ccc2OC[C@@H]1C | 9 | . | 2 | 0 | . | . | .
C/C=C/c1cnc2c(c1)C(=O)N([C@@H](C)CO)C[C@H](C)[C@@H](CN(C)C(=O)c1ccc3c(c1)OCO3)O2 | -4 | 5[16.7 µM] | -5 | 1 | 2.6* | 0.17 | i
O=C(/C=C\Nc1ccc2c(c1)OCO2)c1cccs1 | 0 | 7 | -23 | . | 0 | . | .
COc1ccc(CCNC(=O)CSc2nc(C)cs2)cc1 | 6 | . | -8 | . | 0 | . | .
COc1cccc(NC(=O)N(C)C[C@@H]2Oc3cc(-c4ccccc4F)ccc3S(=O)(=O)N([C@H](C)CO)C[C@@H]2C)c1 | 17* | 3[16.7 µM] | -6 | . | 4.0* | -0.21[42 µM] | i
N#Cc1ccc(NC(=O)Nc2ccc(Oc3ccc(NC(=O)Nc4ccc(C#N)cc4)cc3)cc2)cc1 | -2 | -30 | -6 | . | 0 | . | .
COc1ccc(S(=O)(=O)Nc2ccc3c(c2)C(=O)N([C@H](C)CO)C[C@@H](C)[C@@H](CN(C)C(=O)c2ccncc2)OCCCC[C@@H](C)O3)cc1 | -2 | -3[16.7 µM] | -27 | 0 | 0 | . | .
Nc1nccc(-c2ccc(-n3cccc3)cc2)n1 | 5 | -9 | 1 | 5 | 2.3* | 0.004 | i
